A selection: hits, their analogues and other compounds. The true share with any hit is near 4.3%.
STAT1 act: STAT1 signaling activators, primary screen, cell-based, HTS, luciferase reporter; 200,000 tested, 2.6% active; NIH 3T3 STAT1-luciferase reporter, IFN-gamma, luminescence; 100% = IFN-gamma alone, no compound; activation (% of control), % at 5.5 µM; AID 932, 2007;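 active means activation above the screen-wide mean activation plus 3 SD, cut at about 130% in these data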;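 further: raw ratio to IFN-gamma control signal so 100% means no change and 0% no light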
STAT3 inh-1: IL-6 driven STAT3 reporter inhibitors, primary screen, U3A cells, luciferase, luminescence, MLSCN library; inhibition, % at 5.5 µM; IL-6 STAT3-luciferase reporter; host cell line lacks STAT1; 190,000 tested, 0.89% active;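 active means inhibition above the mean inhibition across all screened compounds plus 3 SD, cut at about 44% in these data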;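 further: 0% = DMSO only wells and 100% = 100 µM nifuroxazide control wells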
STAT1 inh: STAT1 signaling inhibitors, primary screen, cell-based, HTS, luciferase reporter | NIH 3T3 STAT1-luciferase reporter, IFN-gamma, luminescence | inhibition, % at 5.5 µM | 200,000 tested, 0.35% active;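 active means inhibition above a set limit, the mean inhibition across all tested compounds plus 3 SD, cut at about 34% in these data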;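 further: 0% = IFN-gamma with DMSO and 100% = IFN-gamma with 300 µM nifuroxazide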
STAT3 activator: IL-6 driven STAT3 reporter potentiators, primary screen, U3A cells, luciferase, luminescence, MLSCN library. IL-6 STAT3-luciferase reporter; 100% = signal with IL-6 EC80 alone. activation (% of control), % at 5.6 µM. 190,000 tested, 0.91% active;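 active means activation above the screen-wide mean of compound activation plus 3 SD, cut at about 130% in these data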;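 further: 0% = background luminescence of wells with medium and substrate only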
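system = STAT3-luciferase reporter U3A cells | reagent = IL-6 stimulus at 33 ng/mL final | timing = 1 h compound pre-exposure, 6 h IL-6 stimulation, 37 °C | measured by = luminescence | evaluation = % activation versus median of IL-6-stimulated wells | control set = IL-6-only wells as 100% reference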
STAT3 inh-2: STAT3 reporter inhibitors, retest of hits, confirmation, U3A cells, luciferase, luminescence; shares compounds with STAT3 inh-1; IL-6 STAT3 luciferase reporter; cell line lacks STAT1; inhibition, % at 5.7 µM; 1,200 tested, 45% active;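 active means inhibition above the hit cutoff computed for the primary STAT3 screen, cut at about 44% in these data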;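 further: 0% = IL-6 plus DMSO and 100% = IL-6 plus nifuroxazide control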
NFkB inh STAT3ct: NF-kB reporter inhibitors in human cells, confirmation, counter-screen for STAT3 inhibitor project, cell-based, HEK293T, luciferase, TNF-alpha stimulus | shares compounds with STAT3 inh-1 | TNF-alpha induced | inhibition, % at 5.7 µM | 1,200 tested, 36% active | AID 1308, 2008;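 active means inhibition above the mean of solvent-only control wells plus 3 SD, cutoff set per campaign, cut at about 13% in these data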;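 further: 0% = TNF-alpha with DMSO and 100% = TNF-alpha with MG high control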
STAT1 inh STAT3c: STAT1 reporter inhibitors, IFN-gamma induced, confirmation, counter-screen for STAT3 inhibitor project, cell-based, NIH 3T3, luciferase luminescence. shares compounds with STAT3 inh-1. NIH 3T3 STAT1-luciferase reporter. inhibition, % at 5.7 µM. 1,200 tested, 27% active;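 active means inhibition above the mean plus 3 SD of solvent-only control wells, limit set per screening run, cut at about 16% in these data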;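 further: 0% = DMSO with IFN-gamma and 100% = nifuroxazide control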
The depositor's hits bear a star.

SMILES	STAT1 act	STAT3 inh-1	STAT1 inh	STAT3 activator	others
CNc1cc(Cl)c2nonc2c1[N+](=O)[O-]	141*	-9	-50	112
CC(C)NC(=O)Cn1cc(C(=O)c2ccccc2F)c2ccccc21	94	-5	7	105
N=Cc1c(O)n(-c2ccc(C34CC5CC(CC(C5)C3)C4)cc2)c(=O)[nH]c1=O	102	5	-2	98
Cc1nn(Cc2ccccc2)c(Cl)c1C(=O)NC1CCCc2ccccc21 (stereo not given)	91	-8	10	108
Cc1cc(C=C2C(=O)N(C)C(=S)N(C)C2=O)c(C)n1C1CCCCC1	94	-5	6	105
COc1ccc(N/N=C/c2c(O)n(-c3ccc(C)c(C)c3)c(=O)[nH]c2=O)cc1	84	48*	17	60	STAT3 inh-2=16;NFkB inh STAT3ct=-1;STAT1 inh STAT3c=5
O=C(c1ccc(N2CC3CC(C2)c2cccc(=O)n2C3)c([N+](=O)[O-])c1)N1CCCCC1 (stereo not given)	103	-8	-4	104
CCn1nc(-c2ccccc2)nc2c(=O)n(C)c(=O)nc1-2	106	62*	-5	52	STAT3 inh-2=74*;NFkB inh STAT3ct=49*;STAT1 inh STAT3c=41*
COC(=O)C(O)(c1ccc(N(C)C)cc1)C(F)(F)F (stereo not given)	111	-14	-13	113
Cc1cc(C=C2C(=O)NC(=S)NC2=O)c(C)n1C1CCCC1	136*	-11	-41	112
Oc1cccc(/C=N/NP(=S)(c2ccccc2)c2ccccc2)c1	103	-12	-3	109
CN1C(=O)/C(=C\c2ccc(N3CCCCC3)o2)C(=O)NC1=S	133*	10	-42	99
C/C(=N\N1CCCCC1c1cccnc1)c1c(O)n(C2CCCCC2)c(=S)[nH]c1=O (stereo not given)	101	-6	-1	106
C[C@H]1CCC[C@@H](O)CCC/C=C/c2cc(O)cc(O)c2C(=O)O1	108	60*	-9	54	STAT3 inh-2=48*;NFkB inh STAT3ct=9;STAT1 inh STAT3c=-1
CSc1ccc(CN2CCN(C(=O)COc3cccc(C)c3)CC2)cc1	98	8	-1	97
Cc1nc2c(=O)n(C)c(=O)nc-2n(C)n1	15	107*	92*	14
C[C@H]1CCC/C=C/C2C[C@H](O)CC2[C@H](O)/C=C/C(=O)O1 (stereo not given in full)	58	93*	46*	20
Cc1ccc2nc(N3CCN(C)CC3)[nH]c2c1	133*	-15	-36	117
CNC(=O)Oc1ccc(-c2cn3cc(C)ccc3n2)cc1	28	106*	82*	12
C/C=C1/CC(C)C(C)(O)C(=O)OCC2CCN3CCC(OC1=O)C23 (stereo not given)	105	1	-7	103
CCOP(=S)(NN(Cc1ccccc1)C(=O)c1ccccc1)OCC	95	6	5	95
CC1COC2N=C(N[N+](=O)[O-])NC2O1 (stereo not given)	95	17	5	88
CC1CCC[C@H](O)CCCCCc2cc(O)cc(O)c2C(=O)O1 (stereo not given in full)	96	15	4	89
Clc1ccccc1Nc1ncnc(-n2cccc2)n1	136*	-17	-39	119
Cc1cccc(N2C(=O)NC(=O)/C(=C\c3cccn3-c3ccc(Cl)cc3)C2=O)c1	69	-13	34*	111
SMILES	STAT1 act	STAT3 inh-1	STAT1 inh	STAT3 activator	others
CNC(=O)Oc1cccc(-c2cn3cc(Cl)ccc3n2)c1	117	92*	-20	21	STAT3 inh-2=82*;NFkB inh STAT3ct=9;STAT1 inh STAT3c=-20
C[C@H]1CCC[C@H](O)CCCCCc2cc(O)cc(O)c2C(=O)O1	99	28	1	77
CC1CCC/C=C/C2CC(O)CC2C(O)/C=C/C(=O)O1 (stereo not given)	52	89*	53*	26
O=C(Nc1ccccc1)c1cccn(Cc2ccccc2)c1=O	132*	29	-34	77
COc1ccc2nc(NC3=NCCN3)sc2c1	140*	16	-45	90
Cc1cc([N+](=O)[O-])c(Cl)cc1NC(=O)C(C)C	99	8	1	95
CN1/C(=C\C=C\C2=[N+](C)c3ccc4ccccc4c3C2(C)C)C(C)(C)c2ccccc21	36	103*	72*	20
O=C(c1cc(-c2ccccc2)on1)N1CCC2(CC1)OCCO2	137*	1	-40	107
O=C(Nc1ccncc1)c1cccn(Cc2ccccc2)c1=O	87	79*	12	40	STAT3 inh-2=74*;NFkB inh STAT3ct=17*;STAT1 inh STAT3c=9
CCCCn1c(C)c(C(=O)O)c2cc(OC)ccc21	99	52*	1	60	STAT3 inh-2=35;NFkB inh STAT3ct=-9;STAT1 inh STAT3c=-18
CN1/C(=C\C=Nc2ccccc2)C(C)(C)c2ccccc21	92	-5	9	108
Cc1cc(=O)n(-c2ccccc2)n1-c1ccccc1	90	8	11	95
CC(=O)Nc1ccccc1C(=O)OCc1ccc(C(=O)c2ccccc2)cc1	107	36	-8	74
CCNC(=S)N1CCn2cccc2C1c1cccnc1 (stereo not given)	101	8	-2	99
O=C(NC(C(Cl)Cl)N1CCOCC1)c1ccccc1 (stereo not given)	103	8	-4	103
COc1ccc(-c2nc3ccccc3c(=O)n2-c2ccc(OC)cc2)cc1	91	3	7	101
O=C(Nc1c(F)cc(F)cc1F)c1cccn(Cc2ccccc2)c1=O	104	-4	-7	105
Nc1ccccc1C(=O)OCc1ccc([N+](=O)[O-])cc1	136*	18	-38	87
COc1ccc(N/N=C/c2c(O)n(-c3cccc(C)c3)c(=O)[nH]c2=O)cc1	73	17	28	89
O=C(COc1ccc(Br)cc1)N1CCN(Cc2c[nH]c3ccccc23)CC1	94	-31	7	135*
CN(C)c1ccc(C(=O)c2ccc(N(C)C)cc2)cc1	134*	-17	-36	114

Source: PubChem
